Assay [1] addresses Delta-type opioid receptor (Homo sapiens, UniProt P41143). Put plainly: Inhibition of [125I]deltorphin binding to human delta opioid receptor from membranes of HEK293 cells. Format: cell membranes. A digest of the protocol:
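Displacement of [125I]-Deltorphin from membranes of HEK293 cells overexpressing human delta opioid receptor, read by classical filter binding. IC50 came from full dose–response curves on purified material, in single determinations.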

A further assay has as its target Mu-type opioid receptor (Homo sapiens, UniProt P35372). The assay can be described thus: Inhibition of [125I]Enkephalin binding to human mu opioid receptor from membranes of HEK293 cells. The class given is cell membranes. The essentials: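 Filter binding on membranes of HEK293 cells overexpressing human mu opioid receptor, measuring displacement of [125I]-Enkephalin. IC50 came from full dose–response curves on purified material, in single determinations.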

The target in assay [2] is T1, Kappa-type opioid receptor (Homo sapiens, UniProt P41145). Put plainly: Inhibition of [125I]-(D-Pro10)-Dynorphin A binding to human kappa opioid receptor from membranes of HEK293 cells. The class given is cell membranes. A digest of the protocol:
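Classical filter binding on membranes from HEK293 cells overexpressing human kappa opioid receptor, measuring displacement of [125I]-(D-Pro10)-Dynorphin A. Purified compounds were run as full dose–response curves and reported as mean IC50 ± SEM. Crude or partially purified mixtures were screened at a single concentration for percent inhibition of radioligand binding.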

Assay [3] concerns the target T1, Kappa-type opioid receptor. The assay can be described thus: Inhibitory concentration against [125I]-(D-Pro10)-Dynorphin A binding to human kappa opioid receptor from membranes of HEK293 cells. The class given is cell membranes. The conditions noted are these: concentration not given here. A digest of the protocol: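 Filter binding on membranes from HEK293 cells overexpressing the human kappa opioid receptor. Displacement of [125I]-(D-Pro10)-Dynorphin A was measured, with full dose–response curves on purified material. IC50 is the mean of determinations, quoted with SEM.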

The target of assay [4] is T1, Kappa-type opioid receptor. The assay can be described thus: Effective dose for agonistic activity towards human kappa opioid receptor from membranes of HEK293 cells was determined by radiolabeled [35S]GTP-gamma-S, assay. Format: functional, cell membranes.

The record followed here is ChEMBL document CHEMBL1136656, “Synthesis and Biological activity of kappa opioid receptor agonists. Part 2: preparation of 3-aryl-2-pyridone analogues generated by solution- and solid-phase parallel synthesis methods” (Bioorg Med Chem Lett, 2003).

SMILES strings stand for the structures.

T1 sequence (P41145 whole entry): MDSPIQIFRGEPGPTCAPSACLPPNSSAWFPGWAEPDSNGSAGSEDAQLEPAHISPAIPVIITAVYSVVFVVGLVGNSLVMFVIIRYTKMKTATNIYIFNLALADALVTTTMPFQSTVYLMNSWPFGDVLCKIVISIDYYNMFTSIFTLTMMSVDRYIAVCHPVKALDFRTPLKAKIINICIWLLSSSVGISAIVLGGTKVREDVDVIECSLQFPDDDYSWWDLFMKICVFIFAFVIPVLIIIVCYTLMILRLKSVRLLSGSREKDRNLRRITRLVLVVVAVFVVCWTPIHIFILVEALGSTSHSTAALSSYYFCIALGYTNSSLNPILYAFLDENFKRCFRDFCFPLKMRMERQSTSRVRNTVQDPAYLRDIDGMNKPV
Delta-type opioid receptor, sequence (P41143 whole entry): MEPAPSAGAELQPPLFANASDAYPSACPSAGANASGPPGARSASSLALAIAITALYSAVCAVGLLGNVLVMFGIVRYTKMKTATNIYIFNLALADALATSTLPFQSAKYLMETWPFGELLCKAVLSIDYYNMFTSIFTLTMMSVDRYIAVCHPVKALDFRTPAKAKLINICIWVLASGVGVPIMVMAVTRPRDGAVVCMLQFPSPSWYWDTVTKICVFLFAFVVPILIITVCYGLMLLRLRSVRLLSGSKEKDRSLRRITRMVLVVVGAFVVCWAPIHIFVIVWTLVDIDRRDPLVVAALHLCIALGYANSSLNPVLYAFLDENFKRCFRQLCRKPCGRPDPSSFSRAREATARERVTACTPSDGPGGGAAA
Mu-type opioid receptor, sequence (P35372 whole entry): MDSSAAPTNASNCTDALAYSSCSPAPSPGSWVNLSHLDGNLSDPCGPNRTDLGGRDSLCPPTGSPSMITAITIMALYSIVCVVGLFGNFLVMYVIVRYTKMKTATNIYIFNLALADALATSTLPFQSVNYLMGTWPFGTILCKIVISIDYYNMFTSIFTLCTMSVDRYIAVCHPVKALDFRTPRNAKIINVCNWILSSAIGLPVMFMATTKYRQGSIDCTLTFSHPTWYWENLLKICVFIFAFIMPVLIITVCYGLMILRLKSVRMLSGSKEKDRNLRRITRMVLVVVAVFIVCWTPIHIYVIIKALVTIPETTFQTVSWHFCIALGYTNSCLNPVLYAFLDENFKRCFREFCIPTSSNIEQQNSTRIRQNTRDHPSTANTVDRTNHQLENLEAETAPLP

As usually defined, the IC50 is the concentration that gives 50% inhibition. Read a low IC50 as greater potency. Regarding `COc1ccc(C(CN2CCCC2)n2cccc(-c3ccc(C(F)(F)F)cc3)c2=O)cc1` (stereo unspecified), the IC50 in assay [1] was greater than 10000 nM; at Mu-type opioid receptor, greater than 10000 nM; in assay [2], 320 nM.

`O=c1c(Nc2ccc(C(F)(F)F)cc2)cccn1C(CN1CCCC1)c1ccccc1` (stereo unspecified): the results for the IC50 (in assay [1]; at Mu-type opioid receptor; in assay [2]) were greater than 10000 nM, 10000 nM and 82 nM, respectively.

With `O=c1c(-c2ccc(OC(F)(F)F)cc2)cccn1C(CN1CCC(O)C1)c1ccccc1` (stereo unspecified), the concentration for half-maximal inhibition (IC50) was greater than 10000 nM in assay [1], greater than 5000 nM on Mu-type opioid receptor and 7.6 nM in assay [2].

For the molecule `CC(=O)c1ccc(-c2cccn(C(CN3CCC(O)C3)c3ccccc3)c2=O)s1` (stereo unspecified), the figures for the IC50 (in assay [1]; at Mu-type opioid receptor; in assay [2]) were greater than 10000 nM, greater than 10000 nM and 38 nM, respectively.

Take `COc1ccc(OC)c(-c2cccn(C(CN3CCC(O)C3)c3ccccc3)c2=O)c1` (stereo unspecified): the results for the IC50 (in assay [1]; at Mu-type opioid receptor; in assay [2]) were greater than 10000 nM, 2220 nM and 6.9 nM, respectively.

As to `O=C1COc2ccc(C(CN3CCCC3)n3cccc(-c4ccc(C(F)(F)F)cc4)c3=O)cc2N1` (stereo unspecified), the IC50 in assay [1] is greater than 10000 nM; at Mu-type opioid receptor, greater than 10000 nM; in assay [2] it was 57 nM.

For the molecule `CC(=O)c1ccc(-c2cccn(C(CN3CCC(O)C3)c3ccccc3)c2=O)cc1` (stereo unspecified), the figures for the half-maximal inhibitory concentration (IC50) (in assay [1]; at Mu-type opioid receptor; in assay [2]) were greater than 10000 nM, 1750 nM and 14 nM, respectively.

As for `O=c1c(-c2ccc(Cl)cc2Cl)cccn1C(CN1CCCC1)c1ccccc1` (stereo unspecified), the 50% inhibitory concentration (IC50) was greater than 10000 nM in assay [1], 2100 nM at Mu-type opioid receptor and 2.3 nM in assay [2].

With `COc1cccc(OC)c1-c1cccn(C(CN2CCC(O)C2)c2ccccc2)c1=O` (stereo unspecified), the IC50 was greater than 10000 nM in assay [1], 3910 nM at Mu-type opioid receptor and 9.8 nM in assay [2].

As a reminder, the inhibition is the percentage by which the read-out fell short of the control. The low end stands for little suppression, the high end for strong suppression. As to `O=C(O)c1cccc(-c2cccn(C(CN3CCC(O)C3)c3ccccc3)c2=O)c1` (stereo unspecified), in assay [3], the inhibition was 41%.

For the molecule `Cc1cc(-c2cccn(C(CN3CCC(O)C3)c3ccccc3)c2=O)ccc1F` (stereo unspecified), the concentration for half-maximal inhibition (IC50) in assay [1] was greater than 10000 nM; at Mu-type opioid receptor, greater than 5000 nM; in assay [2], 8.4 nM.

With `O=c1c(-c2ccccc2)cccn1C(CN1CCC(O)C1)c1ccccc1` (stereo in doubt; 20a), the values for the IC50 (in assay [1]; on Mu-type opioid receptor; in assay [2]) were greater than 10000 nM, greater than 10000 nM and 465 nM, respectively.

In assay [2], `O=c1c(-c2ccccc2)ccnn1C(CN1CCCC1)c1ccccc1` (stereo unspecified) showed a half-inhibitory concentration (IC50) of 550 nM.

With `O=c1c(-c2ccc(F)cc2)cccn1C(CN1CCC(O)C1)c1ccccc1` (stereo unspecified), the values for the half-maximal inhibitory concentration (IC50) (in assay [1]; at Mu-type opioid receptor; in assay [2]) were greater than 10000 nM, greater than 10000 nM and 33 nM, respectively.

For the molecule `Cc1ccc(Nc2cccn(C(CN3CCCC3)c3ccccc3)c2=O)cc1` (stereo unspecified), the half-maximal inhibitory concentration (IC50) in assay [1] is greater than 10000 nM; in assay [2], 94 nM.

For `O=c1c(-c2ccc(C(F)(F)F)cc2)cccn1C(Cn1ccnc1)c1ccccc1` (stereo unspecified), the half-maximal inhibitory concentration (IC50) in assay [2] is greater than 10000 nM.

`COc1ccc(F)cc1-c1cccn(C(CN2CCC(O)C2)c2ccccc2)c1=O` (stereo unspecified): the 50% inhibitory concentration (IC50) in assay [1] was 460 nM; on Mu-type opioid receptor, greater than 10000 nM; in assay [2] it was 5.5 nM. The ED50 in assay [4] turned out to be 32 nM.

Consider `O=c1c(-c2ccccc2)cccn1C(CN1CCC(O)C1)c1ccccc1` (stereo in doubt; 14f), for which the concentration for half-maximal inhibition (IC50) is greater than 10000 nM in assay [1] (hek293), greater than 10000 nM on Mu-type opioid receptor (hek293) and 470 nM in assay [2].

`O=c1c(-c2ccc(C(F)(F)F)cc2)cccn1C(CN1C=CC=CC=N1)c1ccccc1` (stereo unspecified): the values for the IC50 (in assay [1]; on Mu-type opioid receptor; in assay [2]) were greater than 10000 nM, greater than 10000 nM and 1400 nM, respectively.

Regarding `O=Cc1ccccc1-c1cccn(C(CN2CCC(O)C2)c2ccccc2)c1=O` (stereo unspecified), the IC50 in assay [1] is greater than 10000 nM; in assay [2] it was 13 nM.

Consider `COc1ccccc1-c1cccn(C(CN2CCC(O)C2)c2ccccc2)c1=O` (stereo unspecified), for which the half-maximal inhibitory concentration (IC50) in assay [1] was greater than 10000 nM; in assay [2] it was 94 nM.

Regarding `O=c1c(Nc2ccccc2)cccn1C(CN1CCCC1)c1ccccc1` (stereo unspecified), the IC50 in assay [2] was greater than 1000 nM.

Consider `O=c1c(-c2ccc(C(F)(F)F)cc2)cccn1C(CN1CCOCC1)c1ccccc1` (stereo unspecified), for which the figures for the half-inhibitory concentration (IC50) (in assay [1]; at Mu-type opioid receptor; in assay [2]) were greater than 10000 nM, greater than 10000 nM and 700 nM, respectively.

Molecule `O=c1c(-c2ccccc2)cncn1C(CN1CCCC1)c1ccccc1` (stereo unspecified) registered an IC50 in assay [2] of 1760 nM.

As for `CCN(CC)c1ccc(C(CN2CCCC2)n2cccc(-c3ccc(C(F)(F)F)cc3)c2=O)cc1` (stereo unspecified), the half-maximal inhibitory concentration (IC50) is greater than 10000 nM in assay [1], greater than 10000 nM on Mu-type opioid receptor and 3080 nM in assay [2].

With `COc1ccc(Cl)cc1-c1cccn(C(CN2CCC(O)C2)c2ccccc2)c1=O` (stereo unspecified), the IC50 in assay [1] is greater than 10000 nM; on Mu-type opioid receptor, 190 nM; in assay [2] it was 53 nM.

On to `O=c1c(-c2ccccc2)nccn1C(CN1CCCC1)c1ccccc1` (stereo unspecified), for which, in assay [2], the half-maximal inhibitory concentration (IC50) is 2450 nM.

Consider `Nc1cccc(-c2cccn(C(CN3CCC(O)C3)c3ccccc3)c2=O)c1` (stereo unspecified), for which the IC50 was greater than 10000 nM in assay [1], 2910 nM on Mu-type opioid receptor and 25 nM in assay [2].

As to `Cc1ccc(C(C)Nc2cccn(C(CN3CCCC3)c3ccccc3)c2=O)cc1` (stereo unspecified), the half-maximal inhibitory concentration (IC50) in assay [1] is greater than 10000 nM; at Mu-type opioid receptor, greater than 10000 nM; in assay [2] it was 330 nM.

Consider `O=C(O)COc1cccc(C(CN2CCCC2)n2cccc(-c3ccc(C(F)(F)F)cc3)c2=O)c1` (stereo unspecified), for which the half-inhibitory concentration (IC50) was 5600 nM in assay [1], greater than 10000 nM at Mu-type opioid receptor and 420 nM in assay [2].

For `O=c1c(-c2cccc(CO)c2)cccn1C(CN1CCC(O)C1)c1ccccc1` (stereo unspecified), the half-maximal inhibitory concentration (IC50) in assay [1] is greater than 10000 nM; on Mu-type opioid receptor, greater than 5000 nM; in assay [2], 9.6 nM.

For the molecule `O=c1c(-c2cccc(OC(F)(F)F)c2)cccn1C(CN1CCC(O)C1)c1ccccc1` (stereo unspecified), the IC50 in assay [1] is greater than 10000 nM; on Mu-type opioid receptor it was greater than 5000 nM; in assay [2], 22 nM.

As for `O=c1c(-c2ccc(Cl)cc2Cl)cncn1C(CN1CCCC1)c1ccccc1` (stereo unspecified), the IC50 was greater than 10000 nM in assay [1], 9600 nM at Mu-type opioid receptor and 41 nM in assay [2]. For the same molecule, the ED50 in assay [4] stood at 615 nM.
